Assay results published in ChEMBL document CHEMBL1146656, “The monoethyl ester of meconic acid is an active site inhibitor of HCV NS5B RNA-dependent RNA polymerase” (Bioorg Med Chem Lett, 2004).

How the values were obtained:
[1] = biological target: T1, RNA-directed RNA polymerase (Hepacivirus hominis, UniProt O39930); assay: Inhibitory potency of compound in presence of Mg2+ ion against NS5B HCV polymerase
Procedure, shortened: (§1)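 NS5B with C-terminal 55-residue truncation (ΔC55), expressed in E. coli and purified; 5 nM enzyme in 20 mM Tris/HCl pH 7.5, 0.05% Triton X-100, 2% glycerol, 50 mM NaCl, 1 mM DTT, 5 mM MgCl2. Enzyme preincubated 20 min at 23 °C with poly(rA)/oligo(rU) (20 µg/mL final). Started with 10 µM 3H-UTP, 30 min at 23 °C. Acid-insoluble radioactivity measured; IC50 from three-parameter logistic fit; mean of 2–4 experiments.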

[2] = biological target: T1, RNA-directed RNA polymerase; assay: Inhibitory potency against NS5B HCV polymerase
Procedure, shortened: as §1, with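 “NS5BΔC55 (C-terminal” for “NS5B with C-terminal”, “truncation)” for “truncation (ΔC55),”, “purified to homogeneity, used at” for “purified;”, “nM” for “nM enzyme”, “counted.” for “measured;”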

Hepatitis C virus = assay: Tested for inhibition of HCV RNA replication in a cell-basedassay; No significant inhibition; assay type: functional, organism-based, Hepacivirus hominis
[3] = biological target: T1, RNA-directed RNA polymerase; assay: Inhibitory potency of compound in presence of Mn2+ ion against NS5B HCV polymerase
[4] = biological target: T1, RNA-directed RNA polymerase; assay: Ability of compound to displace [3H]-DKA from NS5B HCV polymerase by 50%

T1 sequence (O39930 whole entry, the tested form may be a part): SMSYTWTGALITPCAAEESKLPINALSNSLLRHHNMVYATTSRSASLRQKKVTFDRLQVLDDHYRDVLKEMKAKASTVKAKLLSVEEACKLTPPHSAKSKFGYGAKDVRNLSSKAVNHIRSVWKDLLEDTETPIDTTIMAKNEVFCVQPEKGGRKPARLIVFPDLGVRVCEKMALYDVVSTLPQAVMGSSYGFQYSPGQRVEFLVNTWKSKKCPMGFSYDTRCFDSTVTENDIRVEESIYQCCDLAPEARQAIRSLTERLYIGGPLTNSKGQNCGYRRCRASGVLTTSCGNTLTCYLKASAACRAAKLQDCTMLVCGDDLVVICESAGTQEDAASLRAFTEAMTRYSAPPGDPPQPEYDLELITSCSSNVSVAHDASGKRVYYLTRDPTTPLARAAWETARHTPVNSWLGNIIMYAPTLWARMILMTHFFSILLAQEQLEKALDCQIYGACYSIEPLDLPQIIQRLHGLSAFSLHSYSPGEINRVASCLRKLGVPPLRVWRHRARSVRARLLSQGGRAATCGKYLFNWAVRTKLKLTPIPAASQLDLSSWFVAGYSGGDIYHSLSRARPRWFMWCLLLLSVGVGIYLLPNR

Row | SMILES | IC50 [1] | EC50 (Hepatitis C virus) | IC50 [3] | DC50 [4] | IC50 [2]
1 | O=C(O)c1oc(COCc2ccccc2)cc(=O)c1O |  | > 50 µM |  |  | > 100 µM
2 | CCOC(=O)c1cc(=O)c(O)c(C(=O)OCC)o1 | > 100 µM | > 50 µM | 4 µM |  | > 100 µM
3 | CCOC(=O)c1cc(=O)c(O)co1 |  | > 50 µM |  |  | > 100 µM
4 | O=C(O)c1cc(=O)c(O)c(C(=O)O)o1 | > 100 µM | 50 µM | 18 µM |  | > 100 µM
5 | O=C(O)c1occc(=O)c1O |  | > 50 µM |  |  | 51 µM
6 | O=C(O)C(=O)/C=C(\O)c1ccccc1 |  | > 50 µM |  | 0.3 µM | 
7 | O=C(O)c1oc2ccccc2c(=O)c1O | 23 µM | > 50 µM | 1.9 µM |  | 
8 | CCN(CC)C(=O)c1cc(=O)c(O)c(C(=O)O)o1 |  | > 50 µM |  |  | > 100 µM
9 | COC(=O)c1oc(C(=O)O)cc(=O)c1O |  | > 50 µM |  |  | > 100 µM

More lines, main results first:

Row | IC50 [1] | EC50 (Hepatitis C virus) | IC50 [3] | DC50 [4] | SMILES | IC50 [2]
10 | 16.2 µM | > 50 µM | 0.8 µM |  | CCOCc1cc(=O)c(O)c(C(=O)O)o1 | 16.2 µM
11 | 2.25 µM | > 50 µM | 0.165 µM | 1.2 µM | CCOC(=O)c1cc(=O)c(O)c(C(=O)O)o1 | 2.25 µM
12 |  | > 50 µM |  |  | CCNC(=O)c1cc(=O)c(O)c(C(=O)O)o1 | 24 µM
13 |  | > 50 µM |  |  | CC(C)(C)OC(=O)c1cc(=O)c(O)c(C(=O)O)o1 | 36 µM
